As a reminder, the CC50 is the concentration that lowers cell viability or growth by half. What is called IC50 is the concentration needed to halve the response being measured. By inhibition is commonly meant the relative decrease from the control value, in per cent.

2 molecules from ChEMBL document CHEMBL4138128, “Structural design, synthesis and pharmacological evaluation of thiazoles against Trypanosoma cruzi” (Eur J Med Chem, 2017) can be followed below.

For data set [1], the system named is Trypanosoma cruzi. As to the kind of experiment: Induction of apoptosis in bloodstream trypomastigote stage of Trypanosoma cruzi Y assessed as necrotic cells at 0.4 uM measured after 24 hrs by Annexin V-FITC/propidium iodide staining based flow cytometry (reference value: 0.5%). The data set is classed as functional. On the technique in general: In flow cytometry, cells or beads pass a laser one at a time.

The test system of data set [2] is Mus musculus. As to the kind of experiment: Toxicity in Balb/c mouse infected with Trypanosoma cruzi Y trypomastigotes assessed as behavioral alteration at 25 mg/kg, po qd administered for 5 consecutive days starting from day 5 post infection. The following applies: in vivo. In kind it is organism-based. In a few lines: (§1)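 Female BALB/c mice (18-22 g, 6-8 weeks) infected i.p. with 10^4 Y strain bloodstream trypomastigotes in saline; six per group. From day 5, oral dosing once daily for 5 days; vehicle saline with 20% DMSO. Parasitaemia counted as motile parasites in 5 µL tail-vein blood; reduction = (vehicle mean − treated mean)/vehicle mean × 100. Mortality followed to 30 days post-treatment.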

Data set [3] deals with Trypanosoma cruzi. Briefly: Antitrypanosomal activity against bloodstream trypomastigote stage of Trypanosoma cruzi Y assessed as induction of mitochondrial membrane potential loss at 0.4 to 0.8 uM measured after 24 hrs by Rho-123 staining based FACS analysis. The data set is classed as functional, organism-based. In a few lines: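 Trypomastigotes (1 x 10^7/mL) from LLC-MK2 culture supernatants, exposed 24 h at 37°C in DMEM with FBS; washed in PBS, stained 15 min with 5 µg/mL Rhodamine 123, washed, analysed immediately by flow cytometry; 10,000 events gated on trypomastigote region.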

Data set [4] has as its system Trypanosoma cruzi. Briefly: Induction of apoptosis in bloodstream trypomastigote stage of Trypanosoma cruzi Y assessed as viable cells at 0.4 uM measured after 24 hrs by Annexin V-FITC/propidium iodide staining based flow cytometry (reference value: 89.73%). In kind it is functional.
In data set [5] the test system is Trypanosoma cruzi. Briefly: Antitrypanosomal activity against bloodstream trypomastigote stage of Trypanosoma cruzi Y infected in Balb/c mouse assessed as reduction in blood parasitaemia at 25 mg/kg, po qd administered for 5 consecutive days starting from day 5 post infection measured on day 12 post infection relative to control. In kind it is functional. Also noted: scale not given: the % may be the effect or the level left. The method in brief: as §1

A short description of data set [6]: Cytotoxicity against rat H9c2 cells assessed as reduction in cell viability after 72 hrs by alamar blue assay. In kind it is cell-based. The method in brief: (§2)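 H9c2 or J774 cells (1 x 10^4/well) in DMEM/10% FBS preincubated 24 h, then exposed 72 h to six concentrations (0.41 to 100 µM) in triplicate, DMSO under 1%. Viability by AlamarBlue, read after 6 h at 570/600 nm; CC50 from three independent experiments; gentian violet positive control.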

Data set [7] concerns Trypanosoma cruzi. As to the kind of experiment: Antitrypanosomal activity against bloodstream trypomastigote stage of Trypanosoma cruzi Y infected in Balb/c mouse assessed as reduction in blood parasitaemia at 25 mg/kg, po qd administered for 5 consecutive days starting from day 5 post infection measured on day 8 post infection relative to control. The data set is classed as functional. Details: scale not given: the % may be the effect or the level left. The method in brief: as §1

Data set [8] in a line: Safety index, ratio of compound CC50 to gentian violet CC50 for cytotoxicity against mouse J774 cells. In kind it is cell-based. In a few lines:
as §2

Data set [9] has as its system Trypanosoma cruzi. As to the kind of experiment: Antitrypanosomal activity against bloodstream trypomastigote stage of Trypanosoma cruzi Y infected in monkey LLC-MK2 cells assessed as reduction in parasite motility measured after 24 hrs by neubauer chamber method. The note with it: LLC-MK2, 24 h. The data set is classed as functional, organism-based. The method in brief:
(§3)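 Y strain trypomastigotes from LLC-MK2 supernatants, 4x10^5/well, incubated 24 h at 37°C, 5% CO2 with five concentrations; viable parasites counted by motility in Neubauer chamber. Inhibition versus untreated cultures; IC50 by non-linear regression; benznidazole reference.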

Data set [10] can be described thus: Cytotoxicity against mouse J774 cells assessed as reduction in cell viability after 72 hrs by alamar blue assay. The data set is classed as cell-based. In a few lines:
as §2

A short description of data set [11]: Safety index, ratio of compound CC50 to gentian violet CC50 for cytotoxicity against rat H9c2 cells. The data set is classed as cell-based. The method in brief: as §2
Data set [12] relates to Trypanosoma cruzi. Briefly: Potency index, ratio of benznidazole IC50 to compound IC50 for antitrypanosomal activity against bloodstream trypomastigote stage of Trypanosoma cruzi Y infected in monkey LLC-MK2 cells. In kind it is functional. In a few lines:
as §3

The subject of data set [13] is Trypanosoma cruzi. Briefly: Induction of apoptosis in bloodstream trypomastigote stage of Trypanosoma cruzi Y assessed as early apoptotic cells at 0.4 uM measured after 24 hrs by Annexin V-FITC/propidium iodide staining based flow cytometry (reference value: 8.25%). In kind it is functional.
In data set [14] the test system is Trypanosoma cruzi. Briefly: Induction of apoptosis in bloodstream trypomastigote stage of Trypanosoma cruzi Y assessed as late apoptotic cells at 0.4 uM measured after 24 hrs by Annexin V-FITC/propidium iodide staining based flow cytometry (reference value: 1.51%). In kind it is functional.
In data set [15] the test system is Trypanosoma cruzi. Briefly: Antitrypanosomal activity against bloodstream trypomastigote stage of Trypanosoma cruzi Y infected in Balb/c mouse macrophages assessed as reduction in number of intracellular amastigotes measured after 3 days by hoeschst staining based confocal microscopic method. In kind it is functional, organism-based. The method in brief:
(§4)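 BALB/c peritoneal macrophages (5x10^4/well) in DMEM/10% FBS, infected with trypomastigotes (10:1) for 2 h, washed, held 24 h, then treated 72 h (test at 8, 2, 0.5 µM; benznidazole 5 µM control). Formaldehyde-fixed, Hoechst-stained, imaged by confocal high-content microscopy for infected cells and amastigotes per 100 cells; six determinations; ANOVA with Bonferroni.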

The nature of data set [16]: Solubility of the compound in pH 5.5 sodium acetate buffer at 10 uM. The following applies: pH 5.5, 10 µM.
Data set [17] concerns Trypanosoma cruzi. As to the kind of experiment: Antitrypanosomal activity against bloodstream trypomastigote stage of Trypanosoma cruzi Y infected in Balb/c mouse macrophages assessed as reduction in number of infected cells measured after 3 days by hoeschst staining based confocal microscopic method. In kind it is functional, organism-based. In a few lines: as §4
Data set [18] concerns Trypanosoma cruzi. Briefly: Antitrypanosomal activity against bloodstream trypomastigote stage of Trypanosoma cruzi Y infected in Balb/c mouse assessed as protection against mouse mortality at 25 mg/kg, po qd administered for 5 consecutive days starting from day 5 post infection measured up to 30 days post treatment. The data set is classed as functional, organism-based. The method in brief:
as §1

Data set [19] deals with Cruzipain (Trypanosoma cruzi) (UniProt P25779). As to the kind of experiment: Inhibition of recombinant Trypanosoma cruzi cruzain at 10 uM preincubated for 10 mins followed by Z-FR-AMC substrate addition measured for 5 mins at 12 secs time interval by […] relative to control. In a few lines:
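Cruzain 0.5 nM in 0.1 M sodium acetate pH 5.5, 1 mM beta-mercaptoethanol, 0.01% Triton X-100, 25 °C; 10 min preincubation, then Z-FR-AMC 2.5 µM (Km 1 µM). Fluorescence (ex 340, em 440) read continuously 5 min; initial rates versus DMSO control. Screens at 10 µM, two independent runs in triplicate; IC50 from at least seven concentrations, four-parameter fit, at least two curves.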

In data set [20] the test system is Trypanosoma cruzi. As to the kind of experiment: Synergistic antitrypanosomal activity against bloodstream trypomastigote stage of Trypanosoma cruzi Y infected in monkey LLC-MK2 cells measured after 24 hrs in presence of benznidazole. In kind it is functional. In a few lines: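 Doubling dilutions of each drug alone or in fixed-ratio combinations tested on trypomastigotes by the 24 h motility assay; combination index by Chou-Talalay method and isobologram.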

Data set [21] deals with Trypanosoma cruzi. Briefly: Antitrypanosomal activity against bloodstream trypomastigote stage of Trypanosoma cruzi Y infected in Balb/c mouse assessed as reduction in blood parasitaemia at 100 mg/kg, po qd administered for 5 consecutive days starting from day 5 post infection measured on day 12 post infection relative to control. In kind it is functional. Also noted: scale not given: the % may be the effect or the level left. In a few lines:
as §1

For data set [22], the system named is Trypanosoma cruzi. Briefly: Antitrypanosomal activity against bloodstream trypomastigote stage of Trypanosoma cruzi Y infected in Balb/c mouse macrophages assessed as reduction in number of intracellular amastigotes at 0.5 uM measured after 3 days by hoeschst staining based confocal microscopic method. The following applies: 5 uM, in the assay text read “at 5 uM” for “at 0.5 uM”. In kind it is functional, organism-based. The method in brief: as §4

The test system of data set [23] is Mus musculus. As to the kind of experiment: Toxicity in Balb/c mouse infected with Trypanosoma cruzi Y trypomastigotes assessed as behavioral alteration at 100 mg/kg, po qd administered for 5 consecutive days starting from day 5 post infection. The data set is classed as organism-based. The note with it: in vivo. In a few lines:
as §1

In data set [24] the test system is Trypanosoma cruzi. As to the kind of experiment: Antitrypanosomal activity against bloodstream trypomastigote stage of Trypanosoma cruzi Y infected in Balb/c mouse assessed as reduction in blood parasitaemia at 100 mg/kg, po qd administered for 5 consecutive days starting from day 5 post infection measured on day 8 post infection relative to control. The data set is classed as functional. Details: scale not given: the % may be the effect or the level left. The method in brief: as §1

Data set [25] relates to Trypanosoma cruzi. Briefly: Antitrypanosomal activity against bloodstream trypomastigote stage of Trypanosoma cruzi Y infected in Balb/c mouse assessed as protection against mouse mortality at 100 mg/kg, po qd administered for 5 consecutive days starting from day 5 post infection measured up to 30 days post treatment. In kind it is functional, organism-based. In a few lines: as §1

For data set [26], the system named is Trypanosoma cruzi. As to the kind of experiment: Antitrypanosomal activity against bloodstream trypomastigote stage of Trypanosoma cruzi Y infected in Balb/c mouse macrophages assessed as reduction in number of infected cells at 0.5 uM measured after 3 days by hoeschst staining based confocal microscopic method. The note with it: 5 uM, in the assay text read “at 5 uM” for “at 0.5 uM”. The data set is classed as functional, organism-based. In a few lines: as §4

The source made the active and inactive calls. The calls are words filed in the database; no cut-off is given here. Some results are limits rather than exact numbers.

Chain of Cruzipain (Trypanosoma cruzi) (P25779 123-467 limits assumed): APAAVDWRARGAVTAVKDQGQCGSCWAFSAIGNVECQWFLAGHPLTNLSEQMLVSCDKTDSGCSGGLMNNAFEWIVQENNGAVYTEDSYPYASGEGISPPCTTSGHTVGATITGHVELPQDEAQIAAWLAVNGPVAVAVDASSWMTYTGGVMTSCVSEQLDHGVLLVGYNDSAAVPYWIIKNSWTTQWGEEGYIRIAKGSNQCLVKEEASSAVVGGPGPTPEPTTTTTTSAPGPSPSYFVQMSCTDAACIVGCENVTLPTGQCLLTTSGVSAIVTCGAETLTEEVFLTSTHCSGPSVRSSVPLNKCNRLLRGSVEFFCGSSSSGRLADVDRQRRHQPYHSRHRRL

On to `C/C(=N\Nc1nc(-c2ccccn2)cs1)c1ccc(Cl)c(Cl)c1`, for which the Activity is 0.19% with Trypanosoma cruzi [1]; “Non-Toxic” in the data set on Mus musculus [2]; 74.62% in the data set on Trypanosoma cruzi [4]; 64.1% in the data set with Trypanosoma cruzi [5]; 54.6% with Trypanosoma cruzi [7]; 18.05% in the data set on Trypanosoma cruzi [13]. Also, the Activity with Trypanosoma cruzi [14] is 7.13%; with Trypanosoma cruzi [15], “Dose-dependent effect”; with Trypanosoma cruzi [17] it was “Dose-dependent effect”. The outcome with Trypanosoma cruzi [3] and in the data set with Trypanosoma cruzi [18] was Active. In addition, the 50% cytotoxic concentration (CC50) at 72 h in [6] was 10.2 µM; in data set [10], 10.1 µM. For the same molecule, the selectivity ratio in [8] is 22; in [11], 7. Further, the IC50 in the data set with Trypanosoma cruzi [9] stood at 0.37 µM. Moreover, the “Ratio IC50” value with Trypanosoma cruzi [12] is reported as 28. In data set [16], the solubility entry was “Soluble”. The inhibition in data set [19] worked out at 17%. For the same molecule, in the data set on Trypanosoma cruzi [20], the CI was found to be 0.37.

Regarding `O=C(Cn1ccnc1[N+](=O)[O-])NCc1ccccc1` [BENZNIDAZOLE], the CC50 at 72 h in [6] and in data set [10] was > 50 µM each time. In addition, in the data set with Trypanosoma cruzi [9], the IC50 stood at 10.6 µM. Moreover, the Activity in the data set on Trypanosoma cruzi [21] was >99%; in the data set with Mus musculus [23], “Non-Toxic”; with Trypanosoma cruzi [24] it was >99%. Besides, the outcome with Trypanosoma cruzi [22], in the data set with Trypanosoma cruzi [25] and in the data set with Trypanosoma cruzi [26] was Active.
